Screens: PubChem, several laboratories
An excerpt weighted towards active compounds, which were near 4.9% of everything screened.
STAT1 blocker – STAT1 signaling inhibition. NIH 3T3 STAT1-luciferase reporter, IFN-gamma, luminescence. inhibition, % at 5.5 µM. 200,000 compounds, 0.35% hits. AID 920;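 active = inhibition above a set limit, the mean inhibition across all tested compounds plus 3 SD, cut at about 34% in these data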;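 note: 0% = IFN-gamma with DMSO and 100% = IFN-gamma with 300 µM nifuroxazide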
NF-kB neuron act – NF-kB expression increase, human neuronal cells. fold change at 12.5 µM. 190,000 compounds, 1.6% hits. NF-kB reporter expression; hits give high values; in the data active = fold change above about 3.3
STAT3 blocker – inhibitors of IL-6 induced STAT3 signaling | U3A cells, IL-6 STAT3-luciferase reporter, luminescence; host cell line lacks STAT1 | inhibition, % at 5.5 µM | 190,000 compounds, 0.89% hits;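 active = inhibition above the mean inhibition across all screened compounds plus 3 SD, cut at about 44% in these data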;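 note: 0% = DMSO only wells and 100% = 100 µM nifuroxazide control wells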
STAT1 act-1 – increases IFN-gamma driven STAT1 reporter signal; NIH 3T3 STAT1-luciferase reporter, luminescence; 100% = IFN-gamma alone, no compound; activation (% of control), % at 5.5 µM; AID 932; 200,000 compounds, 2.6% hits;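 active = activation above the screen-wide mean activation plus 3 SD, cut at about 130% in these data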;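 note: raw ratio to IFN-gamma control signal so 100% means no change and 0% no light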
APP 5'UTR act – activates APP 5'UTR luciferase reporter | SH-SY5Y APP 5'UTR luciferase reporter, luminescence; zero percent = DMSO vehicle wells | activation, % at 2 µM | 190,000 compounds, 1% hits;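 active = activation above a set limit, based on mean plus 3 SD of controls, cut at about 140% in these data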
STAT3 act-1 – STAT3 signaling activation; activation (% of control), % at 5.6 µM; U3A cells, IL-6 STAT3-luciferase reporter, luminescence; 100% = signal with IL-6 EC80 alone; AID 871; 190,000 compounds, 0.91% hits;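 active = activation above the screen-wide mean of compound activation plus 3 SD, cut at about 130% in these data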;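 note: 0% = background luminescence of wells with medium and substrate only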
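Material: human U3A cells carrying STAT3-luciferase construct. Measured by: reporter luminescence signal. Timing: compound 1 h, then IL-6 6 h at 37 °C.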
STAT3 act-2 – confirmation of STAT3 signaling activators; shares compounds with STAT3 act-1; U3A STAT3-luciferase reporter, IL-6 potentiation, luminescence; U3A cells lack STAT1; 100 means same as IL-6 alone; potentiation (% of control), % at 5.7 µM; 1,200 compounds, 64% hits;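 active = percent activation of the STAT3 luciferase reporter above a set limit taken from the earlier primary screen, cut at about 130% in these data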;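 note: 0% = background signal of medium plus substrate and 100% = median of IL-6 with DMSO wells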
NFkB act 2 – NF-kappaB activation in STAT3 activator counter-screen; shares compounds with STAT3 act-1; human cells, NF-kappaB reporter activation; activation (% of control), % at 5.7 µM; 1,200 compounds, 11% hits; AID 1309; in the data active = activation above about 120%;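 note: reporter induced by TNF-alpha stimulation; 100% = median of stimulated DMSO wells and 0% = no signal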
STAT1 act-2 – activates STAT1, counter-screen to STAT3 activators | shares compounds with STAT3 act-1 | NIH 3T3 STAT1-luciferase reporter, IFN-gamma, luminescence | activation (% of control), % at 5.7 µM | 1,200 compounds, 13% hits;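 active = activation above the solvent-only control well mean plus 3 SD, set per screening run, cut at about 120% in these data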;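 note: 100% = IFN-gamma with DMSO median signal so 100% means no change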
* hit, by the source's call; / = no result given.

SMILES	STAT1 blocker	NF-kB neuron act	STAT3 blocker	STAT1 act-1	APP 5'UTR act	STAT3 act-1	STAT3 act-2	NFkB act 2	STAT1 act-2
O=c1[nH]ncc(N2CCN(Cc3ccccc3)CC2)c1Cl	3	1.5	0	96	-11	102	/	/	/
Cn1ncc(Cl)c1C(=O)N1CCc2ccccc21	2	1.1	-63	98	-5	155*	140*	105	97
CCC(=O)Nc1ccc(C(=O)Nc2cccc(C)n2)cc1	-28	2.4	11	124	55	94	/	/	/
Nc1ccccc1SCc1cn2cccnc2n1	-8	1.1	3	107	17	105	/	/	/
Cc1ccc(-n2c(=S)[nH]c3sc4c(c3c2=O)CCC4)cc1	-2	1	-37	100	3	137*	116	110	105
c1cc(-c2cccs2)nc(-c2cccs2)c1	2	1.2	16	98	9	87	/	/	/
COc1cccc(-c2csc(N3CCN(C(=S)Nc4ccccc4C)CC3)n2)c1	-6	1.5	22	104	31	86	/	/	/
CC(C)Sc1nc2c([nH]c3ccccc32)c(=O)n1C	10	1.2	-61	91	0	158*	159*	92	87
Cc1cccc(Nc2nnc(SC/C(O)=C(\C#N)c3nc4ccccc4[nH]3)s2)c1	10	0.92	-55	91	0	143*	153*	102	95
Cc1cc(NS(=O)(=O)c2ccc(NC(=O)c3oc4ccccc4c3C)cc2)no1	-3	1	-53	103	-20	145*	129	106	102
Cc1ccc(Nc2nnc(SC/C(O)=C(\C#N)c3nc4ccccc4[nH]3)s2)c(C)c1	5	0.78	-60	96	-7	145*	151*	106	89
CCOC(=O)c1[nH]c2ccccc2c1NC(=S)Nc1cccc(C)c1C	14	1.1	-74	87	51	164*	156*	111	91
CC(Oc1ccccc1)C(=O)Nc1ccccc1O (centres undefined)	3	3	-36	97	-11	137*	122	104	100
COc1ccc(-c2cc(C(=O)N3CCN(Cc4ccccc4)CC3)no2)cc1OC	-9	0.88	-5	107	-1	110	/	/	/
Cc1ccc(-n2c(SCC(=O)Nc3ccc4cn[nH]c4c3)nnc2-c2ccco2)cc1	10	0.61	-54	94	-24	149*	143*	105	96
Cc1ccc(-n2[nH]c(C)c(/C=C3/C=Nc4ccccc43)c2=O)cc1C	1	1.3	-54	99	-11	149*	138*	109	111
CCOC(=O)c1cnn(-c2ncnc3sc(CC)cc23)c1N	-2	1.4	-49	102	2	144*	147*	111	111
CN=c1scc(-c2c[nH]c3ccccc23)n1C	8	1	-35	92	-5	138*	137*	104	99
CCc1ccc(-c2ccc(SCC(=O)Nc3nnc(C)s3)nn2)cc1	-22	3	23	119	85	85	/	/	/
O=C(Nc1ccc(NC(=O)c2cc([N+](=O)[O-])ccc2N2CCOCC2)cc1)c1cccs1	-5	0.4	6	103	4	101	/	/	/
CCOc1cc(/C=C2/SC(=S)N(C)C2=O)ccc1Oc1ccc([N+](=O)[O-])cc1[N+](=O)[O-]	-1	1	2	99	-2	101	/	/	/
N/C(=N\OC(=O)c1ccc(F)cc1)c1ccc(Br)cc1	-33	2	19	128	52	87	/	/	/
O=C(O)C(Cc1cc2ccccc2[nH]1)N1C(=O)C2CC=C(Cl)CC2C1=O (centres undefined)	5	1	-44	96	2	142*	135*	102	95
CN(C)c1oc(-c2cccs2)nc1C#N	-2	1.3	16	102	13	88	/	/	/
COc1cc(/C=N/NS(=O)(=O)c2ccc(C(C)(C)C)cc2)cc([N+](=O)[O-])c1O	-3	0.94	4	101	6	101	/	/	/
SMILES	STAT1 blocker	NF-kB neuron act	STAT3 blocker	STAT1 act-1	APP 5'UTR act	STAT3 act-1	STAT3 act-2	NFkB act 2	STAT1 act-2
COc1ccc(/C=N/NC(=O)c2ccc(N(C)S(=O)(=O)c3ccccc3)cc2)cc1	-5	0.66	-1	104	-16	108	/	/	/
COc1ccc(N2C(=O)C3CC(C)=C(C)CC3C2=O)c(OC)c1 (centres undefined)	-16	1.1	-7	115	3	104	/	/	/
CCc1ccc2nc(N)sc2c1	-9	0.95	7	106	56	96	/	/	/
O=C1C2CC=C(Cl)CC2C(=O)N1CCc1c[nH]c2ccccc12 (centres undefined)	3	1.3	-43	97	10	141*	149*	103	87
COc1cc(-c2nnc(CSc3nc4ccccc4s3)o2)cc(OC)c1OC	3	0.43	-35	97	11	137*	129	105	110
COCCCN=C1NN=C(c2cc(C)n(Cc3ccccc3Cl)c2C)CS1	-9	1.3	-9	108	-76	113	/	/	/
O=C(COC(=O)/C=C/c1ccccc1[N+](=O)[O-])NC1CCS(=O)(=O)C1 (centres undefined)	25	0.95	-38	77	0	140*	187*	117	126*
COCCNC(=O)[C@@]1(Cc2ccccc2)C=C[C@@H](C)N1C(C)=O	-16	1.5	-1	115	2	99	/	/	/
OC(Cn1cncn1)(c1ccccc1)c1ccccc1	-6	1	-8	105	-1	107	/	/	/
COc1cc(SC#N)ccc1N=Cc1c(C)[nH]n(-c2ccc(Cl)cc2)c1=O	-5	1	-52	104	-2	144*	125	105	102
S=C(N/N=C1\CCc2ccccc21)NC1CCCCC1	-20	1.2	-42	118	64	137*	164*	135*	122*
COc1cc(NS(=O)(=O)c2ccc(NC(=S)NC(=O)COc3ccccc3OC)cc2)nc(OC)n1	4	/	2	96	-3	103	/	/	/
O=C(Nc1ccccc1C(=O)N1CCOCC1)c1ccc(F)cc1	1	0.94	-8	99	-2	104	/	/	/
O=C(Oc1c(Cl)cc(Cl)c2ccccc12)N1CCCC1	10	0.87	-44	91	-11	143*	151*	112	107
